Results published in article PMC4107104 (Hippocampus, 2014).

Experiments:
recombinant human HDAC 1 = recombinant human HDAC 1 (Homo sapiens, UniProt Q13547); assay: HDAC enzyme inhibition assay, HDAC1; assay type: biochemical; settings: read-out: In vitro IC50, HD1, NI = no inhibition up to 10 mM tested
Method in brief: (§1)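 Recombinant human enzyme incubated at 37°C for 30 min in HDAC assay buffer with 5 μg BSA and fluorogenic substrate 3 (10 μM). Double-strength developer was then added for 20 min at room temperature, and fluorescence was read at ex 360/em 460 nm. The six-point concentration series was run in duplicate. Activity was taken as (F−Fb)/(Ft−Fb), with no-inhibitor as 100% and no-enzyme as 0%, and IC50 came from a sigmoidal nonlinear fit.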

recombinant human HDAC 2 = recombinant human HDAC 2 (Homo sapiens, UniProt Q92769); assay: HDAC enzyme inhibition assay, HDAC2; assay type: biochemical; settings: read-out: In vitro IC50, HD2
recombinant human HDAC 2, sequence (Q92769 whole entry): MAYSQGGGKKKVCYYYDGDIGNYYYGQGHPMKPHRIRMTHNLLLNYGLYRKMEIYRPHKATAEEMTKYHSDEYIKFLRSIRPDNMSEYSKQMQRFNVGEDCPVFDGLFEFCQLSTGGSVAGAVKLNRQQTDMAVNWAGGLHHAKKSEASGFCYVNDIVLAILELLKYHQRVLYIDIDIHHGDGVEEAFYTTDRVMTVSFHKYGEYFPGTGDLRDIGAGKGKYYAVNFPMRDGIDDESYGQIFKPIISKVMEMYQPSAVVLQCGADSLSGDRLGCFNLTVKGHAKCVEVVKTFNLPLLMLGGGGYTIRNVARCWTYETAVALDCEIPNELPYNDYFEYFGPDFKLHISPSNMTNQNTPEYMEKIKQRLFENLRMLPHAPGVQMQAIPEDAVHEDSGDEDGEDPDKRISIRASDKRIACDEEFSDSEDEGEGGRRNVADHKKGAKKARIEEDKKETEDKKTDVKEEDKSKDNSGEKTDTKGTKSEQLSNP
Method in brief: as §1

recombinant human HDAC 3 = recombinant human HDAC 3 (Homo sapiens, UniProt O15379); assay: HDAC enzyme inhibition assay, HDAC3; assay type: biochemical; settings: read-out: In vitro IC50, HD3
recombinant human HDAC 3, sequence (O15379 whole entry): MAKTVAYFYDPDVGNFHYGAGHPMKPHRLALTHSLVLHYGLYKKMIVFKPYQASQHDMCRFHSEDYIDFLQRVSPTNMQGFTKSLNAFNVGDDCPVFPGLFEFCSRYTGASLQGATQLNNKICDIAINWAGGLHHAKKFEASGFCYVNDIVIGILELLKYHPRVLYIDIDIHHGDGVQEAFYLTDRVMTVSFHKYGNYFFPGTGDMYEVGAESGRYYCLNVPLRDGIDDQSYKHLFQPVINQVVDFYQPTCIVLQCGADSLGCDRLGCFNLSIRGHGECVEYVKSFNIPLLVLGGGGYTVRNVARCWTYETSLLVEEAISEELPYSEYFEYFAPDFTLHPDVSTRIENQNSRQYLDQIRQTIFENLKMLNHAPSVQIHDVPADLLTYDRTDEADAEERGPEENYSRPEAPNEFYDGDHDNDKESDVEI
recombinant human HDAC 3, sequence (Q9Y618 395-489 partner limits assumed): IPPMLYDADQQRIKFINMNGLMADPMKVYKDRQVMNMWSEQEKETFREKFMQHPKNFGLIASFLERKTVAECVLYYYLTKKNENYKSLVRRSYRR
Method in brief: as §1

recombinant human HDAC 8 = molecular target: T1, recombinant human HDAC 8 (Homo sapiens, UniProt Q9BY41); assay: HDAC enzyme inhibition assay, HDAC8; assay type: biochemical; settings: read-out: In vitro IC50, HD8
T1 sequence (Q9BY41 1-377): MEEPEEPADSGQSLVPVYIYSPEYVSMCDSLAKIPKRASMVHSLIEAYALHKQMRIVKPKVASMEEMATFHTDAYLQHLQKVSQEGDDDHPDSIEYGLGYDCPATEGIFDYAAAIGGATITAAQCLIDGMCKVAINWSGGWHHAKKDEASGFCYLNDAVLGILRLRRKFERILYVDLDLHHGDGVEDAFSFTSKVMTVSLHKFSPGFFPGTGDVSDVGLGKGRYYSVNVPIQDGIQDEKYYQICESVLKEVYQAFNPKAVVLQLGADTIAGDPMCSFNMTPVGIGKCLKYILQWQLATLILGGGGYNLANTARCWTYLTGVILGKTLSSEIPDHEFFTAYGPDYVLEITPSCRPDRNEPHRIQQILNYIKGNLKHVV
Method in brief: as §1

[1] = molecular target: T2, recombinant human HDAC 10 (Homo sapiens, UniProt Q969S8); assay: HDAC enzyme inhibition assay, HDAC10; assay type: biochemical; settings: read-out: In vitro IC50, HD10
T2 sequence (Q969S8 1-669): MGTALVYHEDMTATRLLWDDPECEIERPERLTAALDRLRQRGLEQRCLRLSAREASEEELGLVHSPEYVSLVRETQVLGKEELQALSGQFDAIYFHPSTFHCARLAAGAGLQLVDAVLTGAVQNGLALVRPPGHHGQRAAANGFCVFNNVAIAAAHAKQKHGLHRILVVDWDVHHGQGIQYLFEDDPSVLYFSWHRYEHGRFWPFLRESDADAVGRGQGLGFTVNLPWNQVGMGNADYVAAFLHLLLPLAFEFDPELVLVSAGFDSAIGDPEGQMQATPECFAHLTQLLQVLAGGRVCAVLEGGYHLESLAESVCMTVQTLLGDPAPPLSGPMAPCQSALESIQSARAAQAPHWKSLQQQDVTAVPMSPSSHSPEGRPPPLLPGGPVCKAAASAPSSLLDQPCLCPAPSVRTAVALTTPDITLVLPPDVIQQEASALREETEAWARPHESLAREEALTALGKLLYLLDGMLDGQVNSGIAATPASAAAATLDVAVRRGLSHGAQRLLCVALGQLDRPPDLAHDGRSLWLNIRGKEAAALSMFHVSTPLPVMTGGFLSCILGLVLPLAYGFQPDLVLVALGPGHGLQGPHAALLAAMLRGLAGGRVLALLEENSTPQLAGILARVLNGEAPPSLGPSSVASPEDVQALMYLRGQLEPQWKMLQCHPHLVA
Method in brief: as §1

[2] = molecular target: T3, recombinant human HDAC 11 (Homo sapiens, UniProt Q96DB2); assay: HDAC enzyme inhibition assay, HDAC11; assay type: biochemical; settings: read-out: In vitro IC50, HD11
T3 sequence (Q96DB2 1-347): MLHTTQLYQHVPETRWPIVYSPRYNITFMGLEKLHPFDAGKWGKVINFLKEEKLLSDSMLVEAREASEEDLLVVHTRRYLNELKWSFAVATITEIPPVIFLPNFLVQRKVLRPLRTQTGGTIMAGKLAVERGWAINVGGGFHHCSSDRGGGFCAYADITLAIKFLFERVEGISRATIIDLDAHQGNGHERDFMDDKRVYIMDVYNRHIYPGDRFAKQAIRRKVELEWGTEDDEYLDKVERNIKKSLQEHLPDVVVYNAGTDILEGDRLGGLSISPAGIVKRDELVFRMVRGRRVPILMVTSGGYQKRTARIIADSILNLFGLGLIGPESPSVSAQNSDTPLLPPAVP
Method in brief: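 Recombinant human enzyme incubated for 60 min at 37°C in HDAC assay buffer containing 5 μg BSA and substrate 3 at 10 μM. Developer (double strength) was added for 20 min at room temperature, and fluorescence was read at 360/460 nm. Six concentrations were tested in duplicate. Percent activity was normalised between no-inhibitor (100%) and no-enzyme (0%) wells, and IC50 came from sigmoidal nonlinear regression.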

[3] = system: hippocampal histone H3 and H4 acetylation; assay: Brain/hippocampal histone acetylation after i.p. injection; assay type: in vivo, Long-Evans rats
contextual fear memory = assay: Contextual fear conditioning, 24 hr retention; assay type: in vivo, Long-Evans rats; settings: 1.2 g/kg i.p. 1 hr prior to CFC training

recombinant human HDAC 1, sequence (Q13547 whole entry): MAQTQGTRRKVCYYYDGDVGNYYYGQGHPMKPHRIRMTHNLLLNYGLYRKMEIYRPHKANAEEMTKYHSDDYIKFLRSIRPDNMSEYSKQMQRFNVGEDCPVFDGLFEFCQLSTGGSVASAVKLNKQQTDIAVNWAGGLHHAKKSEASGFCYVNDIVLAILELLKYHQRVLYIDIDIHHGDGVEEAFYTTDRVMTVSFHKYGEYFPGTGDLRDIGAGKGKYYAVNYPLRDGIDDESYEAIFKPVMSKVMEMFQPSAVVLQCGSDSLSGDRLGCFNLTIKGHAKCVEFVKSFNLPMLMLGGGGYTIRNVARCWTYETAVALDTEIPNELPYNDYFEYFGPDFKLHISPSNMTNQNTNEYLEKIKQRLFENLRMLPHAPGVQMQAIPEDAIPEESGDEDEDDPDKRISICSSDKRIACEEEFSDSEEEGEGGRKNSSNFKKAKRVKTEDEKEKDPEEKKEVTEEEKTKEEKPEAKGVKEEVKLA

CCCC(=O)[O-].[Na+] [NaB, sodium butyrate]
IC50 (recombinant human HDAC 1): 330 µM
IC50 (recombinant human HDAC 2): 118 µM
IC50 (recombinant human HDAC 3): 126 µM
IC50 (recombinant human HDAC 8): 611 µM
IC50 [1]: 543 µM
IC50 [2]: 565 µM
histone H3 and H4 acetylation in whole hippocampus, 30 min ([3]; 30 min after 1.2 g/kg i.p.): increasing at 30 min relative to vehicle
histone H3 and H4 acetylation in whole hippocampus, 60 min ([3]; 60 min after 1.2 g/kg i.p.): returning to baseline levels
mean freezing at 24 hr retention test (contextual fear memory): 12.73 s
retention of contextual fear memory at 24 hr (contextual fear memory): failed to enhance retention
